Measurements taken from ChEMBL document CHEMBL4602726, “Discovery of the First Vitamin K Analogue as a Potential Treatment of Pharmacoresistant Seizures” (J Med Chem, 2020).

Assays:
[1] = Toxicity in CF1 mouse assessed as induction of motor impairment during acute (1 hr) observation period by rotarod assay; settings: CF1, mouse, in vivo
Summary of the method: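 Male CF-1 mice, ip dosing in miglyol 840/DMSO (95%/5%), up to 800 mg/kg. Rotarod at 6 rpm done 1 h after dosing, on the same animals just before 6 Hz testing. Falling three times within one minute scored as impaired; animals also inspected visually.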

[2] = Toxicity in Zebrafish; parameters: species or system Danio rerio; settings: in vivo, read-out: LD50 (the source's name)
[3] = Tmax in CD1 mouse at 20 mg/kg, ip measured after 0.083 to 24 hrs by LC-MS/MS analysis; type: ADME, organism-based; settings: in vivo
Danio rerio [4] = species on record: Danio rerio; test: Anti-seizure activity in Zebrafish; type: functional, organism-based
Summary of the method: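 Single 7 dpf zebrafish larvae per well, pretreated 1 h at […] with compound (10 or 5 μM) in E3 buffer from DMSO stock. Then 15 mM PTZ added and movement tracked 15 min in 1-min bins. VPA 5 and 10 mM as positive controls, n=8 per group, one-way ANOVA.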

Danio rerio [5] = species on record: Danio rerio; test: Anti-seizure activity in Zebrafish larvae assessed as reduction in PTZ-induced increase in total swimming distance in 15 mins at 5 uM pre-incubated for 1 hr prior to PTZ-induced seizure induction relative to control; type: functional; parameters: scale not given: the % may be the effect or the level left
[6] = Half life in mouse; type: ADME, organism-based; settings: in vivo
[7] = AUClast in CD1 mouse at 20 mg/kg, ip measured after 0.083 to 24 hrs by LC-MS/MS analysis; type: ADME, organism-based; parameters: time lower 0.083 hr, dose 20 mg/kg, time upper 24 hr, route intraperitoneal; settings: in vivo
Summary of the method: (§1)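 Male CD-1 mice, 3 per route. Oral and ip at 20 mg/kg by gavage needle; iv at 5 mg/kg by tail vein. Vehicles were 20% DMA:40% PEG300:40% H2O for oral/iv and 5% DMSO:95% Neobee for ip. Blood sampled 0.083–24 h, plasma protein-precipitated with acetonitrile plus internal standard, LC-MS/MS (MRM). Non-compartmental analysis, linear trapezoidal AUC.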

[8] = Cmax in CD1 mouse at 20 mg/kg, ip measured after 0.083 to 24 hrs by LC-MS/MS analysis; type: ADME, organism-based; parameters: dose 20 mg/kg, route intraperitoneal; settings: in vivo; summary of the method: as §1
Danio rerio [9] = species on record: Danio rerio; test: Anti-seizure activity in Zebrafish larvae assessed as reduction in PTZ-induced increase in total swimming distance in 15 mins at 10 uM pre-incubated for 1 hr prior to PTZ-induced seizure induction relative to control; type: functional; parameters: scale not given: the % may be the effect or the level left
[10] = Half life in CD1 mouse at 20 mg/kg, ip measured after 0.083 to 24 hrs by LC-MS/MS analysis; type: ADME, organism-based; settings: in vivo; summary of the method: as §1
[11] = Toxicity in mouse HT22 cells assessed as inhibition of cell viability at 10 uM incubated for 48 hrs by Cell-titer-Blue dye based fluorescence spectrophotometry relative to control; parameters: species or system HT-22; settings: read-out: Activity
Summary of the method: (§2)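 HT-22 cells in DMEM high glucose with 10% FBS, 2000 per well. Serially diluted compound added after 12 h, incubated 48 h. […] Background subtracted, normalized to control wells.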

[12] = Toxicity in mouse HT22 cells assessed as inhibition of cell viability at 50 uM incubated for 48 hrs by Cell-titer-Blue dye based fluorescence spectrophotometry relative to control; parameters: species or system HT-22; settings: read-out: Activity; summary of the method: as §2
Danio rerio [13] = species on record: Danio rerio; test: Increase in ATP concentration in zebrafish at 1 uM incubated for 24 hrs by fluorometric ATP assay relative to control; type: functional
Summary of the method: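 7 dpf zebrafish larvae, one per well, kept at 28.5°C for 24 h with compound in E3 buffer (DMSO stock). DMSO vehicle in control wells. Twelve fish per condition pooled, flash-frozen, homogenized in ATP buffer and centrifuged. ATP in the supernatant read by fluorescence at ex 535/em 587 nm, normalized to total protein (BCA), and expressed as nmole/mg relative to DMSO control. n = 7–13.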

Mus musculus = test: Anti-seizure activity in ip dosed CF1 mouse assessed as attenuation of psychomotor seizures at stimulus intensities of 42 mA at pre-treated at 1 hr before test by 6 Hz limbic seizure test relative to control; type: functional
[14] = Drug reactivity with 2-mercaptoethanol measured over 6 hrs; type: physicochemical

CC[C@@H](C(N)=O)N1CCCC1=O
TD50 at 1 h [1]: > 500 mg/kg

C#CCNC1=CC(=O)c2ccccc2C1=O
LC50 [2]: > 20 µM | Tmax [3]: 15 min | EC50 (Danio rerio [4]): 20 µM | Activity (Danio rerio [5]): 7.4% | half-life [6]: 66 min | AUC(0-t) [7]: 978 ng·h/mL | Cmax [8]: 1490 ng/mL | Activity (Danio rerio [9]): 5.4% | half-life [10]: 66 min

O=C1C=C(NCC2CC2)C(=O)c2ccccc21
inhibition at 48 h, 10 µM [11]: 16.8% | inhibition at 48 h, 50 µM [12]: 54.1% | Activity (Danio rerio [5]): -10.1% | Activity (Danio rerio [9]): -10.1%

CCC(O)CNC1=CC(=O)c2ccccc2C1=O (stereo not drawn)
inhibition at 48 h, 10 µM [11]: 38.6% | inhibition at 48 h, 50 µM [12]: 69%

O=C1C=C(NCCC2CCCCC2)C(=O)c2ccccc21
inhibition at 48 h, 10 µM [11]: 0.07% | inhibition at 48 h, 50 µM [12]: 2.09%

CC(C)(C)CNC1=CC(=O)c2ccccc2C1=O
inhibition at 48 h, 10 µM [11]: 10.8% | inhibition at 48 h, 50 µM [12]: 22.4%

O=C1C=C(NCCC2CC2)C(=O)c2ccccc21
inhibition at 48 h, 10 µM [11]: 34.7% | inhibition at 48 h, 50 µM [12]: 56.4%

CC1=C(NCCC(C)(C)C)C(=O)c2ccccc2C1=O
inhibition at 48 h, 10 µM [11]: 10.2% | inhibition at 48 h, 50 µM [12]: 17.5% | Activity (Danio rerio [5]): 3.3%

CC(C)(C)CCCNC1=CC(=O)c2ccccc2C1=O
inhibition at 48 h, 10 µM [11]: 3.81% | inhibition at 48 h, 50 µM [12]: 6.75% | Activity (Danio rerio [5]): -3%

CC(C)(O)CCNC1=CC(=O)c2ccccc2C1=O
inhibition at 48 h, 10 µM [11]: 25.5% | inhibition at 48 h, 50 µM [12]: 59.7% | Activity (Danio rerio [5]): 9.5% | Activity (Danio rerio [9]): -5.6%

CC(C)=CCNC1=CC(=O)c2ccccc2C1=O
inhibition at 48 h, 10 µM [11]: 15% | inhibition at 48 h, 50 µM [12]: 38.3% | Activity (Danio rerio [5]): -4.4%

CC(C)CCCNC1=CC(=O)c2ccccc2C1=O
inhibition at 48 h, 10 µM [11]: 28.8% | inhibition at 48 h, 50 µM [12]: 21.3%

CC(O)CCNC1=CC(=O)c2ccccc2C1=O (stereo not drawn)
inhibition at 48 h, 10 µM [11]: 19.4% | inhibition at 48 h, 50 µM [12]: 64.2% | Activity (Danio rerio [5]): 0.78%

CC1=C(NCCC(C)C)C(=O)c2ccccc2C1=O
inhibition at 48 h, 10 µM [11]: 11.2% | inhibition at 48 h, 50 µM [12]: 21.4%

CC(C)CC(C)NC1=CC(=O)c2ccccc2C1=O (stereo not drawn)
inhibition at 48 h, 10 µM [11]: 2.09% | inhibition at 48 h, 50 µM [12]: 15%

O=C1C=C(NCCC2CCCC2)C(=O)c2ccccc21
inhibition at 48 h, 10 µM [11]: 35.4% | inhibition at 48 h, 50 µM [12]: 43.8% | Activity (Danio rerio [5]): 45%

CN(CCCNC1=CC(=O)c2ccccc2C1=O)c1ccccc1
inhibition at 48 h, 10 µM [11]: 11.5% | inhibition at 48 h, 50 µM [12]: 10.2% | Activity (Danio rerio [5]): 7.3%

O=C1C=C(NCCC2CCC2)C(=O)c2ccccc21
inhibition at 48 h, 10 µM [11]: 27.2% | inhibition at 48 h, 50 µM [12]: 36.3% | Activity (Danio rerio [13]): 21.4%

CCN(C)CCNC1=CC(=O)c2ccccc2C1=O
inhibition at 48 h, 10 µM [11]: 86.2% | inhibition at 48 h, 50 µM [12]: 101%

O=C1C=C(NCC2CCC2)C(=O)c2ccccc21
inhibition at 48 h, 10 µM [11]: 33.7% | inhibition at 48 h, 50 µM [12]: 62.3%

CCC(C)CNC1=CC(=O)c2ccccc2C1=O (stereo not drawn)
inhibition at 48 h, 10 µM [11]: 14.8% | inhibition at 48 h, 50 µM [12]: 41.2% | Activity (Danio rerio [5]): 23%

CC(C)(C)CCNC1=CC(=O)c2ccccc2C1=O
inhibition at 48 h, 10 µM [11]: 11.9% | inhibition at 48 h, 50 µM [12]: 17%

CN(C)CCNC1=CC(=O)c2ccccc2C1=O
inhibition at 48 h, 10 µM [11]: 82.6% | inhibition at 48 h, 50 µM [12]: 99.8%

CCN(CC)CCNC1=CC(=O)c2ccccc2C1=O
inhibition at 48 h, 10 µM [11]: 83.8% | inhibition at 48 h, 50 µM [12]: 100% | Activity (Danio rerio [5]): -7.2% | Activity (Danio rerio [9]): 27%

CN(C)CCCNC1=CC(=O)c2ccccc2C1=O
inhibition at 48 h, 10 µM [11]: 74.5% | inhibition at 48 h, 50 µM [12]: 96.7% | Activity (Danio rerio [9]): -2.9%

CC(CO)CCNC1=CC(=O)c2ccccc2C1=O (stereo not drawn)
inhibition at 48 h, 10 µM [11]: 25.7% | inhibition at 48 h, 50 µM [12]: 76.7% | Activity (Danio rerio [5]): -2.4% | Activity (Danio rerio [9]): 8.2%

C=C(C)[C@@H]1CCC(C)=C[C@H]1c1c(O)cc(CCCCC)cc1O [CANNABIDIOL]
ED50 (Mus musculus): 174 mg/kg

NC(=O)OCC(COC(N)=O)c1ccccc1 [FELBAMATE]
ED50 (Mus musculus): 97.5 mg/kg | TD50 at 1 h [1]: 452 mg/kg

CC1=CC(=O)c2ccccc2C1=O [MENADIONE]
LC50 [2]: 6 µM | EC50 (Danio rerio [4]): 3 µM | Drug metabolism [14]: Metabolite_Detected | half-life [6]: 27 min

CCCC(CCC)C(=O)O [VALPROIC ACID]
ED50 (Mus musculus): 289 mg/kg
